Measurements: ChEMBL document CHEMBL3877264, “Quinolidene-rhodanine conjugates: Facile synthesis and biological evaluation” (Eur J Med Chem, 2017)
In brackets after ≈: the same amount, converted by molar mass.

Experiments:
[1] = Antifungal activity against Fusarium oxysporum NCIM 1332 by standard agar method; format: functional
Outline: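 MICs determined by standard agar method; DMSO as solvent control.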

Staphylococcus aureus [2] = assay: Growth inhibition of Staphylococcus aureus NCIM 2010 at 30 ug/ml measured after 12 hrs relative to control; format: functional; settings: NCIM 2010, 12 h, read-out: GI
Outline: (§1)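 Bacteria grown in LB at 37 °C and 180 rpm to OD 1. Compounds added to wells, then 0.1% inoculum of 1 OD culture (620 nm). Growth read as OD at 620 nm after 8 h for gram-negative and after 12 h for gram-positive strains.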

Staphylococcus aureus [3] = assay: Growth inhibition of Staphylococcus aureus NCIM 2010 at 10 ug/ml measured after 12 hrs relative to control; format: functional; settings: NCIM 2010, 12 h, read-out: GI; outline: as §1
Bacillus subtilis = assay: Growth inhibition of Bacillus subtilis NCIM 2079 at 10 ug/ml measured after 12 hrs relative to control; format: functional; settings: NCIM 2079, 12 h, read-out: GI; outline: as §1
Escherichia coli [4] = assay: Growth inhibition of Escherichia coli NCIM 2688 at 30 ug/ml measured after 8 hrs relative to control; format: functional; settings: NCIM 2688, 8 h, read-out: GI; outline: as §1
Escherichia coli [5] = assay: Growth inhibition of Escherichia coli NCIM 2688 at 10 ug/ml measured after 8 hrs relative to control; format: functional; settings: NCIM 2688, 8 h, read-out: GI; outline: as §1
Escherichia coli [6] = assay: Growth inhibition of Escherichia coli NCIM 2688 at 3 ug/ml measured after 8 hrs relative to control; format: functional; settings: NCIM 2688, 8 h, read-out: GI; outline: as §1
Escherichia coli [7] = assay: Antibacterial activity against Escherichia coli NCIM 2688 measured after 8 hrs; format: functional; settings: NCIM 2688, 8 h; outline: as §1
Pseudomonas fluorescens = assay: Antibacterial activity against Pseudomonas fluorescens NCIM 2036 measured after 8 hrs; format: functional; settings: NCIM 2036, 8 h; outline: as §1
Staphylococcus aureus [8] = assay: Antibacterial activity against of Staphylococcus aureus NCIM 2010 measured after 12 hrs; format: functional; settings: NCIM 2010, 12 h; outline: as §1
[9] = test system: Mycobacterium tuberculosis; assay: Growth inhibition of Mycobacterium tuberculosis H37Ra ATCC 25177 at active stage at 50 ug/ml measured after 8 days by XTT dye based two fold dilution method relative to control; format: functional; settings: H37Ra ATCC 25177, 192 h, read-out: GI
Outline: (§2)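 MTB H37Ra was grown in Dubos medium, then exposed in Mycobacterium pheli minimal medium (pH 6.6) to compounds dissolved in DMSO. The assay ended on day 8 (active) or day 12 (dormant). Viable cells were measured by XTT reduction menadione assay at 470 nm, blank-corrected, relative to vehicle control. Triplicates were expressed as mean ± SD. MIC came from dose-response curves.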

[10] = test system: Mycobacterium tuberculosis; assay: Growth inhibition of Mycobacterium tuberculosis H37Ra ATCC 25177 at dormant stage at 25 ug/ml measured after 12 days by XTT dye based two fold dilution method relative to control; format: functional; settings: H37Ra ATCC 25177, 288 h, read-out: GI; outline: as §2
[11] = test system: Mycobacterium tuberculosis; assay: Growth inhibition of Mycobacterium tuberculosis H37Ra ATCC 25177 at dormant stage at 12.5 ug/ml measured after 12 days by XTT dye based two fold dilution method relative to control; format: functional; settings: H37Ra ATCC 25177, 288 h, read-out: GI
[12] = test system: Mycobacterium tuberculosis; assay: Growth inhibition of Mycobacterium tuberculosis H37Ra ATCC 25177 at dormant stage at 6.25 ug/ml measured after 12 days by XTT dye based two fold dilution method relative to control; format: functional; settings: H37Ra ATCC 25177, 288 h, read-out: GI; outline: as §2
[13] = test system: Mycobacterium tuberculosis; assay: Growth inhibition of Mycobacterium tuberculosis H37Ra ATCC 25177 at dormant stage at 3.13 ug/ml measured after 12 days by XTT dye based two fold dilution method relative to control; format: functional; settings: H37Ra ATCC 25177, 288 h, read-out: GI; outline: as §2
[14] = test system: Mycobacterium tuberculosis; assay: Growth inhibition of Mycobacterium bovis BCG ATCC 35743 at dormant stage at 6.25 ug/ml measured after 12 days by nitrate reductase dye based two fold dilution method relative to control; format: functional; settings: BCG str. ATCC 35743, 288 h, read-out: GI
Outline: (§3)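 M. bovis BCG was grown in Dubos medium and assayed in Mycobacterium pheli minimal medium (pH 6.6), with compounds from DMSO stocks. Incubation lasted 8 days for active and 12 days for dormant cultures. Viability was read by nitrate reductase at 540 nm against cell-free blanks, with vehicle set as 100% growth. Primary screen was at 30, 10 and 3 µg/ml, in triplicate, mean ± SD. MIC was taken from dose-response curves.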

[15] = test system: Mycobacterium tuberculosis; assay: Growth inhibition of Mycobacterium bovis BCG ATCC 35743 at dormant stage at 3.13 ug/ml measured after 12 days by nitrate reductase dye based two fold dilution method relative to control; format: functional; settings: BCG str. ATCC 35743, 288 h, read-out: GI; outline: as §3
[16] = test system: Mycobacterium tuberculosis; assay: Growth inhibition of Mycobacterium bovis BCG ATCC 35743 at active stage at 100 ug/ml measured after 8 days by nitrate reductase dye based two fold dilution method relative to control; format: functional; settings: BCG str. ATCC 35743, 192 h, read-out: GI
[17] = test system: Mycobacterium tuberculosis; assay: Growth inhibition of Mycobacterium bovis BCG ATCC 35743 at active stage at 50 ug/ml measured after 8 days by nitrate reductase dye based two fold dilution method relative to control; format: functional; settings: BCG str. ATCC 35743, 192 h, read-out: GI
[18] = test system: Mycobacterium tuberculosis; assay: Growth inhibition of Mycobacterium bovis BCG ATCC 35743 at active stage at 0.78 ug/ml measured after 8 days by nitrate reductase dye based two fold dilution method relative to control; format: functional; settings: BCG str. ATCC 35743, 192 h, read-out: GI; outline: as §3
[19] = test system: Mycobacterium tuberculosis; assay: Growth inhibition of Mycobacterium bovis BCG ATCC 35743 at dormant stage at 30 ug/ml measured after 12 days by nitrate reductase dye based two fold dilution method relative to control; format: functional; settings: BCG str. ATCC 35743, 288 h, read-out: GI; outline: as §3
[20] = test system: Mycobacterium tuberculosis; assay: Growth inhibition of Mycobacterium bovis BCG ATCC 35743 at dormant stage at 10 ug/ml measured after 12 days by nitrate reductase dye based two fold dilution method relative to control; format: functional; settings: BCG str. ATCC 35743, 288 h, read-out: GI; outline: as §3
[21] = test system: Mycobacterium tuberculosis; assay: Growth inhibition of Mycobacterium bovis BCG ATCC 35743 at dormant stage at 3 ug/ml measured after 12 days by nitrate reductase dye based two fold dilution method relative to control; format: functional; settings: BCG str. ATCC 35743, 288 h, read-out: GI; outline: as §3
[22] = Cytotoxicity against human THP1 cells assessed as growth inhibition at 100 ug/ml measured after 48 hrs by MTT assay relative to control; format: toxicity, cell-based, THP-1; settings: read-out: GI
Outline: (§4)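 MTT assay with 48 h compound exposure. THP-1 macrophages made by 24 h PMA treatment. Each concentration tested in triplicate in one experiment. % cytotoxicity = (control−test)/(control−blank)×100, with control = cells + DMSO and blank = medium without cells. IC50 from % survival versus concentration plots.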

[23] = Cytotoxicity against […]-differentiated human THP1 cells assessed as growth inhibition at 100 ug/ml measured after 48 hrs by MTT assay relative to control; format: toxicity, cell-based, THP-1; settings: read-out: GI; outline: as §4
[24] = Cytotoxicity against human A549 cells measured after 48 hrs by MTT assay; format: toxicity, cell-based
[25] = Cytotoxicity against human PANC1 cells measured after 48 hrs by MTT assay; format: toxicity, cell-based, PANC-1
[26] = Cytotoxicity against human HeLa cells at 100 ug/ml assessed as growth inhibition measured after 48 hrs by MTT assay relative to control; format: toxicity, cell-based; settings: read-out: GI
[27] = Selectivity index, ratio of GI50 for human HeLa cells to MIC for Mycobacterium tuberculosis H37Ra ATCC 25177 at dormant stage; format: toxicity, cell-based; settings: read-out: Selectivity Index
Outline: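 SI is the cell-line GI50 divided by the dormant-stage mycobacterial MIC. […] THP-1 macrophages were PMA-differentiated for 24 h.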

[28] = test system: Mycobacterium tuberculosis; assay: Growth inhibition of Mycobacterium bovis BCG ATCC 35743 at active stage measured after 8 days by nitrate reductase dye based two fold dilution method; format: functional; settings: BCG str. ATCC 35743, 192 h; outline: as §3

SMILES | MIC [1] [µg/mL] | inhibition of growth at 30 µg/mL (Staphylococcus aureus [2]) [%] | inhibition of growth at 10 µg/mL (Staphylococcus aureus [3]) [%] | inhibition of growth at 10 µg/mL (Bacillus subtilis) [%] | inhibition of growth at 30 µg/mL (Escherichia coli [4]) [%] | inhibition of growth at 10 µg/mL (Escherichia coli [5]) [%] | inhibition of growth at 3 µg/mL (Escherichia coli [6]) [%] | MIC (Escherichia coli [7]) [µg/mL] | MIC (Pseudomonas fluorescens) [µg/mL] | MIC (Staphylococcus aureus [8]) [µg/mL] | inhibition of growth at 50 µg/mL [9] [%] | inhibition of growth at 25 µg/mL [10] [%] | inhibition of growth at 12.5 µg/mL [11] [%] | inhibition of growth at 6.25 µg/mL [12] [%] | inhibition of growth at 3.13 µg/mL [13] [%] | inhibition of growth at 30 µg/mL [19] [%] | inhibition of growth at 10 µg/mL [20] [%] | inhibition of growth at 3 µg/mL [21] [%] | inhibition at 48 h, 100 ug/ml [22] [%] | inhibition at 48 h, 100 ug/ml [23] [%] | also measured
CCOc1ccc2nc(Cl)c(/C=C3\SC(=S)NC3=O)cc2c1 | 150 (≈ 428 µM) | -29.8 | 46.8 | -7.03 | 28 | 77.2 | 64.7 | > 30 | > 30 | > 30 | 100 | 105 | 101 | 102 | 71.7 | 94.5 | 93.5 | 91 | 28.6 | 35.1 | inhibition of growth at 6.25 µg/mL [14]: 101%; inhibition of growth at 3.13 µg/mL [15]: 100%; inhibition of growth at 100 µg/mL [16]: 96.8%; inhibition of growth at 50 µg/mL [17]: 98.1%; inhibition of growth at 0.78 µg/mL [18]: -51.8%; GI50 at 48 h [24]: > 100 µg/mL; GI50 at 48 h [25]: > 100 µg/mL; inhibition at 48 h, 100 ug/ml [26]: 30.2%; selectivity ratio [27]: 28.6
Cc1cccc2cc(/C=C3\SC(=S)N(CC(=O)O)C3=O)c(Cl)nc12 | 175 (≈ 462 µM) | 15.5 | -4.38 | -19.6 | -0.186 | 3.38 | 8.28 | > 30 | > 30 | > 30 | 107 | 96.8 | 51 | -2.45 | 11.5 | 70 | 31.6 | 22.7 | 32.3 | 25 | IC50 [28]: > 30 µg/mL; IC90 [28]: > 30 µg/mL; GI50 at 48 h [24]: > 100 µg/mL; GI50 at 48 h [25]: > 100 µg/mL; inhibition at 48 h, 100 ug/ml [26]: 3.1%; selectivity ratio [27]: 5
O=C(O)CN1C(=O)/C(=C/c2cc3cc(F)ccc3nc2Cl)SC1=S | 25 (≈ 65.3 µM) | -19 | -1.12 | -2.7 | -1.67 | -8.65 | -2.27 | > 30 | > 30 | > 30 | 82.8 | 27.7 | 1.72 | 7.26 | 9.18 | 28.2 | 43.1 | 23.9 | 27.6 | 14.5 | inhibition of growth at 6.25 µg/mL [14]: 100%; inhibition of growth at 3.13 µg/mL [15]: 99.5%; IC50 [28]: > 30 µg/mL; IC90 [28]: > 30 µg/mL; GI50 at 48 h [24]: > 100 µg/mL; GI50 at 48 h [25]: > 100 µg/mL; inhibition at 48 h, 100 ug/ml [26]: 9.01%
COc1ccc2cc(/C=C3\SC(=S)NC3=O)c(Cl)nc2c1 | 50 (≈ 148 µM) | -23.5 | 44 | -8.32 | 35.5 | 39.4 | 26.4 | > 30 | > 30 | > 30 | 102 | 103 | 69.5 | 23.2 | 36.4 | 10.1 | 27.9 | -7.94 | 26.7 | 31.3 | inhibition of growth at 6.25 µg/mL [14]: 94%; inhibition of growth at 3.13 µg/mL [15]: 81.6%; inhibition of growth at 100 µg/mL [16]: 98.9%; inhibition of growth at 50 µg/mL [17]: 99.9%; inhibition of growth at 0.78 µg/mL [18]: -60.1%; IC50 [28]: 1.7 µg/mL (≈ 5.05 µM); IC90 [28]: 2.9 µg/mL (≈ 8.61 µM); GI50 at 48 h [24]: > 100 µg/mL; GI50 at 48 h [25]: > 100 µg/mL; inhibition at 48 h, 100 ug/ml [26]: 30.1%
